IMP-1 inhibitor: blocks Pseudomonas aeruginosa IMP-1 metallo-beta-lactamase; purified IMP-1, nitrocefin hydrolysis, epi-absorbance fluorescence; inhibition, % at 5.6 µM; 0.45% of 290,000 active;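 active means inhibition above the mean plus 3 SD of all compounds in the same screening run, cut at about 4.5% in these data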
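System: purified IMP-1 / Input: IMP-1 dispensed at 0.2 nM / Medium: 50 mM HEPES pH 7.1, 50 µM ZnSO4, 0.05% Brij 35 / Timing: 15 min enzyme–compound preincubation, then 25 min nitrocefin reaction, 25 °C / Technique: plate fluorescence quenching by hydrolysis product, ex 480/em 530 nm / Repeats: singlicate testing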
FID counter: counter-screen for HCV NS3 helicase inhibitors: DNA intercalator displacement; DNA fluorescent intercalator displacement, fluorescence; inhibition, % at 7.9 µM; 0.17% of 290,000 active; AID 1845; in the data active means inhibition above about 37%;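 further: higher means more ethidium bromide displaced from hairpin DNA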
NALP1 yeast inh: blocks the NALP1 inflammasome reconstituted in yeast; S. cerevisiae NALP1/ASC/caspase-1 growth, X-gal OD620, 72 h; inhibition, % at 10 µM; 0.61% of 280,000 active; AID 2071; in the data active means inhibition mostly above about 24%, no sharp cut-off; inactive means mostly below about 32%
Mot1-301 SUMO: inhibitors of SUMOylation pathway: yeast Mot1-301 growth rescue. S. cerevisiae Mot1-301 growth rescue, ATP luminescence, 38.5C; percent above DMSO median, 100 means doubled. growth rescue, % at 18.8 µM. 1% of 320,000 active. AID 2716;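 active means every valid replicate shows activation above 250% relative to neutral control wells; inactive means the rest, any valid replicate at or below 250%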
UBC9 SUMO inh: inhibitors of human SUMOylation (UBC9); P63279; HTRF SUMOylation assay, SAE1/SAE2 + UBC9, in vitro; inhibition, % at 35 µM; 0.36% of 290,000 active; AID 2006; in the data active means inhibition above about 50%, passing the limit was not always enough
Target sequence (P63279 whole entry, looked up): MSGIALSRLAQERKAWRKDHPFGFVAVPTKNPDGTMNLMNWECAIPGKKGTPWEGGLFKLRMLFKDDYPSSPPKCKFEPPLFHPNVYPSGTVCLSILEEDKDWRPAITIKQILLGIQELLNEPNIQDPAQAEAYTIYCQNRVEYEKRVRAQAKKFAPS
VIM-2 inhibitor: inhibitors of Pseudomonas aeruginosa VIM-2 metallo-beta-lactamase | purified VIM-2, nitrocefin hydrolysis, epi-absorbance fluorescence | inhibition, % at 5.6 µM | 0.89% of 290,000 active | AID 1527;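 active means inhibition above the mean of all tested compounds plus 3 SD, cutoff set per screening run, cut at about 7.5% in these data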;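 further: red hydrolysis product quenches plate fluorescence so inhibitors raise well fluorescence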
A number is an active result; - = inactive; . = no result shown. Rows were chosen to be rich in hits. Some 2.9% of all compounds tested hit in one or more screens of this group.

SMILES	IMP-1 inhibitor	FID counter	NALP1 yeast inh	Mot1-301 SUMO	UBC9 SUMO inh	VIM-2 inhibitor
CCC(C)c1ccc(OCCn2ccnc2)cc1 (stereo not drawn)	-	-	53	-	-	-
COc1ccc(O)c(/C=N/c2nc3ccccc3n2C)c1	-	-	33	-	-	-
COCCCNC(=O)COc1ccc(S(=O)(=O)Nc2ccccc2)cc1	-	-	-	-	-	-
CCOc1ccccc1NC(=O)CCNS(=O)(=O)c1ccccc1	7.3	-	.	-	-	-
O=C(COc1ccc2c3c(c(=O)oc2c1)CCC3)N1CCN(c2ccccc2)CC1	-	-	-	-	.	11
COC(=O)c1c(N)n(CCCN2CCOCC2)c2nc3ccccc3nc12	-	-	-	-	-	-
O=C(OCC(=O)N1CCN(C(=O)c2ccco2)CC1)c1cc(-c2cccc(Br)c2)nc2ccccc12	-	-	-	-	-	-
CC(=O)C(C)Oc1ccc2c3c(c(=O)oc2c1C)CCCC3 (stereo not drawn)	-	-	-	-	-	10
Cc1cc(Br)ccc1OCCn1ccnc1	-	-	55	-	-	-
Cc1c(NC(=O)C(C)OC(=O)CCC2CCCC2)c(=O)n(-c2ccccc2)n1C (stereo not drawn)	-	-	-	-	-	-
Cc1cc(Cl)c2oc(C(=O)N3CCN(c4ccncc4)CC3)c(C)c2c1	-	-	-	450	-	7.8
CC(C)CN(C(=O)CN(C)C(=O)Cc1ccccc1Cl)c1c(N)n(CC(C)C)c(=O)[nH]c1=O	-	-	-	-	-	-
Oc1ccc(NCc2cccc(OCc3ccc(F)cc3)c2)cc1	-	-	-	-	74	-
Nc1ccccc1SSc1ccccc1N	-	-	-	-	-	-
COc1ccc(CCC(C)N(C)Cc2ccccc2)cc1 (stereo not drawn)	-	-	30	-	-	-
C=CCN(CC=C)C(=O)C1CCN(S(=O)(=O)c2ccc(-n3cnnn3)cc2)CC1	-	-	-	-	-	-
CC(C)c1ccc(NNC(=O)C2CCC2)cc1	-	-	-	-	-	-
Cc1ccc(S(=O)(=O)N2CCCCC2)cc1NC(=O)CSc1ccc2c(c1)OCCO2	7.1	-	-	-	-	-
C/C(N)=C(/C#N)C(=O)CSc1nc(C2CCCCC2)n(-c2ccccc2)n1	-	-	-	-	-	-
CC(C)NC(=O)NC(=O)CSc1nnc(COc2ccccc2Cl)o1	-	-	-	-	-	-
Cc1cc(Cl)c(OCCOCCN2CCN(C)CC2)c(Br)c1	-	-	-	-	-	-
CC1CCN(CCCCOc2ccc(Br)cc2)CC1	-	-	-	-	-	-
CCOC(=O)C1CCN(Cc2cccc(Oc3ccccc3)c2)CC1	-	-	-	-	-	-
O=C1CC(NCc2ccc(F)cc2)C(=O)N1c1ccccc1 (stereo not drawn)	-	-	-	-	-	-
O=S(=O)(NCCCSc1ccccc1)c1ccccc1F	-	-	-	-	-	-
SMILES	IMP-1 inhibitor	FID counter	NALP1 yeast inh	Mot1-301 SUMO	UBC9 SUMO inh	VIM-2 inhibitor
O=S(=O)(NCCS(=O)(=O)N1CCN(c2ccccc2)CC1)c1ccccc1	-	-	-	-	-	-
CN(C)C(=O)/C(=C\c1ccc(-c2cccc([N+](=O)[O-])c2)o1)NC(=O)c1ccccc1	-	-	-	-	-	9.2
COc1ccc(-c2nc3ccncc3[nH]2)cc1OC	-	-	-	-	65	-
N#Cc1ccccc1CSc1nc(N2CCCCC2)nc(N2CCCCC2)n1	-	-	-	-	-	-
CN1CCN(C2=Nc3c(Cl)cc(Cl)c4cccc2c34)CC1	-	-	-	-	-	7.7
O=C(CCCSc1nnc(-c2cccs2)n1CC1CCCO1)c1ccccc1 (stereo not drawn)	-	-	-	-	-	9.7
Cc1ccc(-n2cccc2/C=C2\C(=N)N3N=C(c4ccco4)SC3=NC2=O)cc1	-	-	-	-	64	-
CC(c1ccccc1)N1C(=O)c2ccc(C(=O)Nc3ccccc3C(=O)O)cc2C1=O (stereo not drawn)	-	43	-	-	-	-
COc1ccc(-c2ccc(C#N)c(SCC(=O)Nc3sc4c(c3C#N)CCC4)n2)cc1OC	-	-	-	-	52	-
Cc1c(C(=O)Nc2ccc(F)cc2)cn2c(nc3ccccc32)c1C#N	-	-	.	-	53	-
COc1cc2nc(=S)n(CCCN3CCOCC3)c(N)c2cc1OC	-	45	-	.	-	-
O=C(CSc1nnc(NC(=O)c2ccc3c(c2)OCO3)s1)NCc1ccco1	-	-	-	-	-	-

Screening results from PubChem BioAssay.
